Test results reported in ChEMBL document CHEMBL1128452, “Pseudodipeptide inhibitors of protein farnesyltransferase” (J Med Chem, 1995).
One block for each molecule: values may come before it. Peptide text beside a SMILES is read from it. * marks the point of attachment. NHPhenethyl = c1ccc(CCN*)cc1

Key:
[1] = target: Protein farnesyltransferase (Bos taurus, UniProt P29702+P49355); experiment: In vitro concentration required to reduce Farnesyltransferase catalyzed incorporation of [3H]FPP into recombinant Ha-Ras protein by 50%; type: protein-complex assay
Procedure, shortened: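 Farnesyltransferase was purified from bovine brain and used at ca. 1 nM. It was incubated with compound, [³H]FPP and recombinant Harvey-Ras. Total protein was acid-precipitated and Ras-bound label counted by scintillation. IC50 is the concentration halving incorporation relative to a no-inhibitor control. Values are mean ± SEM of the stated number of determinations, or a single determination estimated reliable within 2-fold.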

NIH3T3 = experiment: Highest nontoxic concentration for cultured NIH 3T3 cells assessed by MTT staining.; type: functional, Mus musculus
Procedure, shortened: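 NIH 3T3 cells exposed to compound for 48 h. Viability read by MTT staining. The value reported is the highest concentration the cells tolerated without toxicity.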

[2] = target: Geranylgeranyl transferase type I (Bos taurus, UniProt P29702+Q5EAD5); experiment: Inhibition of bovine Geranylgeranyl transferase type I; type: protein-complex assay

SMILES: C[C@H](NC[C@@H](N)CS)C(=O)NCc1ccccc1
IC50 [1]: 2000 nM

SMILES: CCC(C)[C@H](NC[C@@H](N)CS)C(=O)NCc1ccc(OC)cc1 (stereo partly specified)
IC50 [1]: 660 nM
Cytotoxic endpoint (NIH3T3): 50 µM

SMILES: CCC(C)[C@@H](CNCCc1ccccc1)NC(=O)[C@@H](N)CS (stereo partly specified)
IC50 [1]: 9000 nM

SMILES: CCC[C@H](NC[C@@H](N)CS)C(=O)NCc1ccccc1
IC50 [1]: 600 nM

SMILES: CCC(C)[C@H](NC[C@@H](N)CS)C(=O)NCCC(C)C (stereo partly specified)
IC50 [2]: 100000 nM

SMILES: CC[C@H](NC[C@@H](N)CS)C(=O)NCc1ccccc1
IC50 [1]: 1100 nM

SMILES: CCC(C)[C@H](NC[C@H](C)N)C(=O)NCCc1ccccc1 (stereo partly specified)
IC50 [1]: > 10000 nM
Cytotoxic endpoint (NIH3T3): >100 µM

SMILES: CCC(C)[C@H](NC[C@@H](N)CS)C(=O)NCc1cccc(C)c1 (stereo partly specified)
IC50 [1]: 1000 nM
Cytotoxic endpoint (NIH3T3): 25 µM

SMILES: CCC(C)[C@H](NC[C@@H](N)CS)C(=O)NCCc1ccccc1 (stereo partly specified)
IC50 [1]: 707 nM
Cytotoxic endpoint (NIH3T3): 10 µM

SMILES: CCC(C)[C@@H](CNCCc1ccccc1)NC[C@@H](N)CS (stereo partly specified)
Cytotoxic endpoint (NIH3T3): 10 µM

SMILES: CCC(C)[C@H](NC(=O)CCS)C(=O)NCCc1ccccc1 (stereo partly specified)
IC50 [1]: > 10000 nM
Cytotoxic endpoint (NIH3T3): 10 µM

SMILES: CCC(C)[C@H](NC[C@@H](N)CS)C(=O)NCc1ccccc1 (stereo partly specified)
IC50 [1]: 450 nM
IC50 [2]: 86000 nM

SMILES: CCC(C)[C@H](NC[C@@H](N)CS)C(=O)N(C)Cc1ccccc1 (stereo partly specified)
IC50 [1]: 945 nM

SMILES: CCCCN(Cc1ccccc1)C(=O)[C@@H](NC[C@@H](N)CS)C(C)CC (stereo partly specified)
IC50 [1]: 1300 nM

SMILES: CCCC[C@H](NC[C@@H](N)CS)C(=O)NCc1ccccc1
IC50 [1]: 900 nM

SMILES: CC[C@H](C)[C@H](NC(=O)[C@@H](N)CS)C(=O)NCCc1ccccc1 (H-Cys-Ile-NHPhenethyl)
IC50 [1]: 1000 nM
Cytotoxic endpoint (NIH3T3): >100 µM

Continued by falling IC50 [1], values first:

IC50 [1]: 400 nM
IC50 [2]: 21000 nM
SMILES: CCC(C)[C@H](NC[C@@H](N)CS)C(=O)NCc1ccc(S(N)(=O)=O)cc1 (stereo partly specified)
Cytotoxic endpoint (NIH3T3): 100 µM

IC50 [1]: 370 nM
SMILES: CCC(C)[C@H](NC[C@@H](N)CS)C(=O)NC(CO)Cc1ccccc1 (stereo partly specified)

IC50 [1]: 350 nM
SMILES: CCC(C)[C@H](NC[C@@H](N)CS)C(=O)NCCCc1ccccc1 (stereo partly specified)

IC50 [1]: 120 nM
IC50 [2]: 30000 nM
SMILES: CCC(C)[C@H](NC[C@@H](N)CS)C(=O)NCc1ccc(C)cc1C (stereo partly specified)
Cytotoxic endpoint (NIH3T3): 10 µM

IC50 [1]: 97 nM
IC50 [2]: 10000 nM
SMILES: CCC(C)[C@H](NC[C@@H](N)CS)C(=O)NCc1ccc(Cl)cc1Cl (stereo partly specified)
Cytotoxic endpoint (NIH3T3): 10 µM

IC50 [1]: 70 nM
SMILES: CCC(C)[C@H](NC[C@@H](N)CS)C(=O)Nc1ccccc1 (stereo partly specified)

IC50 [1]: 60 nM
SMILES: CCC(C)[C@H](NC[C@@H](N)CS)C(=O)Nc1ccc(C)cc1C (stereo partly specified)
Cytotoxic endpoint (NIH3T3): 5 µM

IC50 [1]: 46 nM
IC50 [2]: 6200 nM
SMILES: CCC(C)[C@H](NC[C@@H](N)CS)C(=O)Nc1cccc(C)c1 (stereo partly specified)
Cytotoxic endpoint (NIH3T3): 25 µM

IC50 [1]: 40 nM
IC50 [2]: 8200 nM
SMILES: CCC(C)[C@H](NC[C@@H](N)CS)C(=O)Nc1cccc(C)c1C (stereo partly specified)
Cytotoxic endpoint (NIH3T3): 10 µM

IC50 [1]: 23 nM
IC50 [2]: 6800 nM
SMILES: CCC(C)[C@H](NC[C@@H](N)CS)C(=O)NCc1cccc(Cl)c1Cl (stereo partly specified)
Cytotoxic endpoint (NIH3T3): 5 µM
